Reference: ChEMBL document CHEMBL4819122, “Novel 4-(piperazin-1-yl)quinolin-2(1H)-one bearing thiazoles with antiproliferative activity through VEGFR-2-TK inhibition” (Bioorg Med Chem, 2021)
Active and inactive are the calls of the source. The rule behind the calls is not given here.

Legend:
HOP-92 = experiment: Cytotoxicity against human HOP-92 assessed as growth inhibition at 10 uM by NCI protocol relative to control; format: functional; details: for inhibition of growth at 10 µM: read-out: GI
In short: (§1)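 Run by NCI as a single-dose screen at 10 μM across the sixty-cell-line panel, which covers nine human tumour tissue types. The read-out is percent growth inhibition of treated cells relative to untreated cells.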

COLO 205 = experiment: Cytotoxicity against human COLO 205 assessed as growth inhibition at 10 uM by NCI protocol relative to control; format: functional; details: read-out: GI; in short: as §1
SF-268 = experiment: Cytotoxicity against human SF-268 assessed as growth inhibition at 10 uM by NCI protocol relative to control; format: functional; details: read-out: GI; in short: as §1
LOX IMVI = experiment: Cytotoxicity against human LOX IMVI assessed as growth inhibition at 10 uM by NCI protocol relative to control; format: functional; details: read-out: GI; in short: as §1
SK-MEL-2 = experiment: Cytotoxicity against human SK-MEL-2 assessed as growth inhibition at 10 uM by NCI protocol relative to control; format: functional; details: read-out: GI; in short: as §1
SK-OV-3 = experiment: Cytotoxicity against human SK-OV-3 assessed as growth inhibition at 10 uM by NCI protocol relative to control; format: functional; details: read-out: GI; in short: as §1
A498 = experiment: Cytotoxicity against human A498 assessed as growth inhibition at 10 uM by NCI protocol relative to control; format: functional; details: read-out: GI; in short: as §1
RXF 393 = experiment: Cytotoxicity against human RXF 393 assessed as growth inhibition at 10 uM by NCI protocol relative to control; format: functional; details: read-out: GI; in short: as §1
SN12C = experiment: Cytotoxicity against human SN12C assessed as growth inhibition at 10 uM by NCI protocol relative to control; format: functional; details: read-out: GI
In short: (§2)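 Run by the NCI under its standard protocol: one dose of 10 μM against a sixty-line panel from nine human tumour tissues. Result given as percent growth inhibition of treated cells relative to untreated cells.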

TK-10 = experiment: Cytotoxicity against human TK-10 assessed as growth inhibition at 10 uM by NCI protocol relative to control; format: functional; details: read-out: GI; in short: as §2
MDA-MB-231 = experiment: Cytotoxicity against human MDA-MB-231 assessed as growth inhibition at 10 uM by NCI protocol relative to control; format: functional; details: read-out: GI; in short: as §1
T47D [1] = experiment: Cytotoxicity against human T-47D assessed as growth inhibition at 10 uM by NCI protocol relative to control; format: functional; details: read-out: GI; in short: as §2
MDA-MB-468 = experiment: Cytotoxicity against human MDA-MB-468 assessed as growth inhibition at 10 uM by NCI protocol relative to control; format: functional; details: read-out: GI; in short: as §1
T47D [2] = experiment: Cytotoxicity against human T47D cells assessed as reduction in cell viability after 3 hrs by MTT assay
SNB-19 = experiment: Cytotoxicity against human SNB-19 assessed as growth inhibition at 10 uM by NCI protocol relative to control; format: functional; details: read-out: GI; in short: as §2
HOP-62 = experiment: Cytotoxicity against human HOP-62 assessed as growth inhibition at 10 uM by NCI protocol relative to control; format: functional; details: read-out: GI; in short: as §1
MCF10 = experiment: Cytotoxicity against human MCF10 cells assessed as reduction in cell viability after 3 hrs by MTT assay; details: MCF10, 3 h
T47D [3] = experiment: Induction of cell cycle arrest in human T47D cells assessed as increase in accumulation at G0/G1 phase after 24 hrs by propidium iodide/Annexin V staining based FACScan flow cytometry(reference value: 52.59%); format: functional
T47D [4] = experiment: Induction of cell cycle arrest in human T47D cells assessed as increase in accumulation at S phase after 24 hrs by propidium iodide/Annexin V staining based FACScan flow cytometry(reference value: 34.62%); format: functional
T47D [5] = experiment: Induction of cell cycle arrest in human T47D cells assessed as increase in accumulation at G2/M phase after 24 hrs by propidium iodide/Annexin V staining based FACScan flow cytometry(reference value: 12.79%); format: functional
T47D [6] = experiment: Induction of cell cycle arrest in human T47D cells assessed as increase in accumulation at pre G1 phase after 24 hrs by propidium iodide/Annexin V staining based FACScan flow cytometry(reference value: 2.61%); format: functional
T47D [7] = experiment: Induction of apoptosis in human T47D cells assessed as total apoptotic cells after 24 hrs by Annexin V-FITC/propidium iodide staining based flow cytometric analysis (reference value: 2.61 %); format: functional
T47D [8] = experiment: Induction of apoptosis in human T47D cells assessed as early apoptotic cells after 24 hrs by Annexin V-FITC/propidium iodide staining based flow cytometric analysis (reference value: 0.66 %); format: functional
T47D [9] = experiment: Induction of apoptosis in human T47D cells assessed as late apoptotic cells after 24 hrs by Annexin V-FITC/propidium iodide staining based flow cytometric analysis (reference value: 0.21 %); format: functional
T47D [10] = experiment: Induction of apoptosis in human T47D cells assessed as necrotic cells after 24 hrs by Annexin V-FITC/propidium iodide staining based flow cytometric analysis (reference value: 1.74%); format: functional

Row | Compound | inhibition of growth at 10 µM (HOP-92) | inhibition of growth at 10 µM (COLO 205) | inhibition of growth at 10 µM (SF-268) | inhibition of growth at 10 µM (LOX IMVI) | inhibition of growth at 10 µM (SK-MEL-2) | inhibition of growth at 10 µM (SK-OV-3) | inhibition of growth at 10 µM (A498) | inhibition of growth at 10 µM (RXF 393) | inhibition of growth at 10 µM (SN12C) | inhibition of growth at 10 µM (TK-10) | inhibition of growth at 10 µM (MDA-MB-231) | inhibition of growth at 10 µM (T47D [1]) | inhibition of growth at 10 µM (MDA-MB-468) | IC50 (T47D [2]) | inhibition of growth at 10 µM (SNB-19) | inhibition of growth at 10 µM (HOP-62) | growth inhibition (GI) (HOP-92) | other results
1 | Cc1ccc(-c2csc(NC(=O)CN3CCN(c4cc(=O)[nH]c5ccc(F)cc45)CC3)n2)cc1 | 39.7% | 10.7% | 14.5% | 23.9% | 10.2% | 11% | 56.6% | 27% | 45.1% | 46.3% | 19% | 74.3% | 41.5% | 8.41 µM |  |  |  | 
2 | O=C(CN1CCN(c2cc(=O)[nH]c3ccc(F)cc23)CC1)Nc1nc(-c2ccc(Cl)cc2)cs1 | 29.7% | 14.5% |  | 21.8% |  | 11.9% | 60.5% | 37.6% | 36.2% | 34.3% | 16.6% | 73.2% | 51.4% | 2.73 µM | 30.8% |  |  | 
3 | O=C(CN1CCN(c2cc(=O)n(-c3ccccc3)c3ccccc23)CC1)Nc1nc(-c2ccc(Cl)cc2)cs1 |  | 42.7% | 45.5% | 41.6% | 24.4% | 28.6% | 59.2% | 33% | 25.9% | 37.6% | 25.3% | 75.7% | 90.4% | 30.2 µM | 36% | 34.2% | inactive | IC50 (MCF10): 64.6 µM; Activity (T47D [3]): 45.69%; Activity (T47D [4]): 49.36%; Activity (T47D [5]): 4.95%; Activity (T47D [6]): 25.12%; Activity (T47D [7]): 25.12%; Activity (T47D [8]): 4.06%; Activity (T47D [9]): 11.21%; Activity (T47D [10]): 9.85%
4 | O=C(CN1CCN(c2cc(=O)n(-c3ccccc3)c3ccccc23)CC1)Nc1nc(-c2ccccc2)cs1 |  | 39.9% | 20.8% | 50.5% | 11.1% | 29.2% | 33.8% | 23.1% | 17.9% |  | 37.5% | 83.4% | 86.7% | 10.3 µM | 14.8% | 33.5% | inactive | 
